Our source for the Kd values is the RNAGym collection of RNA variant scans (doi:10.1038/nmeth.2970).

B1: GFP aptamer (parent)
chain: GCUUCUGGACUGCGAUGGGAGCACGAAACGUCGUGGCGCAAUUGGGUGGGGAAAGUCCUUAAAAGAGGGCCACCACAGAAGC

Variants of B1 are the subject of the data set. Description: HiTS-RAP. The conditions noted are these: with EGFP. Put shortly:
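Aptamer DNA templates carrying a T7 promoter and ter site were sequenced on an Illumina GAIIx flowcell, then transcribed in situ by T7 RNA polymerase and halted by GST-Tus (30 minutes, 37°C). Clusters were imaged after 30-minute room-temperature equilibration with EGFP-mOrange at 0.04 nM to 625 nM in fivefold steps. Intensities were decay-corrected, normalised to sequencing intensity and averaged per sequence. Kd came from weighted Hill fits per lane, geometrically averaged over three lanes, with non-rising sequences set to 125 nM.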
A word on the Kd: it is the constant that tells how readily two partners part at equilibrium. With GCUUCUGGACUGCGGUGGGAGCACGAGACGUCGUGGCGCAAUUGGGUGGGGAAAGUCCUUAAAAGAGGGCCACCACAGAAGC, the Kd came to 5.3 nM.
The figure for GCUUCUGGAUUGUGAUGGGAGCACGAAACGUCGUGGCGCAAUUGGGUGGGGAAAGUCCUUAAAAGAGGGCCACCACAGAAGC is 15.1 nM; for GCUUCUGGACUGCGAUGGGCGCACGAAACGUCGUGGCGCAAUUGGGUGGGGAAAGUCCUUAAAAGAGGGCCACCACAGAAGC it is no less than 125 nM; for GCUUCUGGACUGCGAUGGGGGCACGAAACGUCGUGGCGCAAUUGGGUGGGGAAAGUCCUUAAAAGAGGGCCACCACAGAAGC it is 8.28 nM.
The figure for GCUUCUGGACCGCGAUGGGAGCACGAAACGCCGUGGCGCAAUUGGGUGGGGAAAGUCCUUAAAAGAGGGCCACCACAGAAGC is 14.2 nM; for GCUUCUGGACUGCGAUUGGAGCACGAAACGUCGUGGCGCAAUUGGGUGGGGAAAGUCCUUAAAAGAGGGCCACCACAGAAGC it is 5.8 nM; for GCUUCUGGACUGCGAUAGGAGCACGAAACGUCGUGGCGCAAUUGGGUGGGGAAAGUCCUUAAAAGAGGGCCACCACAGAAGC it is no less than 125 nM.
In the case of GCUUCUGGACUGCGAUCGGAGCACGAAACGUCGUGGCGCAAUUGGGUGGGGAAAGUCCUUAAAAGAGGGCCACCACAGAAGC, the Kd was no less than 125 nM.
The figure for GCUUCUGGACUGCGGUGGGAGCACGAAGCGUCGUGGCGCAAUUGGGUGGGGAAAGUCCUUAAAAGAGGGCCACCACAGAAGC is 3.9 nM; for GCUUCUGGAUUGCGAUGGGAGCACGAAACGUCGUGGCGCAAUUGGGCGGGGAAAGUCCUUAAAAGAGGGCCACCACAGAAGC it is 1.58 nM.
The figure for GCUUCUGGACUGUGAUGGGAGCACGAAACGUCGCGGCGCAAUUGGGUGGGGAAAGUCCUUAAAAGAGGGCCACCACAGAAGC is 36.2 nM; for GCUUCUGGACUGUGAUGGGAGCACGAGACGUCGUGGCGCAAUUGGGUGGGGAAAGUCCUUAAAAGAGGGCCACCACAGAAGC it is 7.37 nM; for GCUUCUGGACUGCGACGGGAGCACGAAACGUCGUGGCGCAAUUGGGUGGGGAAAGUCCCUAAAAGAGGGCCACCACAGAAGC it is 7.5 nM.
GCUUCUGGACUGUGAUGGGAGCACGAAACGUCGUGGCGCAACUGGGUGGGGAAAGUCCUUAAAAGAGGGCCACCACAGAAGC: the Kd was found to be 3.54 nM.
To GCUUCUGGAUUGCGAUGGGAGCACGAAACGUCAUGGCGCAAUUGGGUGGGGAAAGUCCUUAAAAGAGGGCCACCACAGAAGC belongs 29.6 nM; to GCUUCUGGAUUGCGAUGGGAGCACGAAACGUCGCGGCGCAAUUGGGUGGGGAAAGUCCUUAAAAGAGGGCCACCACAGAAGC, 4.37 nM; to GCUUCUGGACUCCGAUGGGAGCACGAAACGUCGUGGCGCAAUUGGGUGGGGAAAGUCCUUAAAAGAGGGCCACCACAGAAGC, 30.6 nM.
To GCUUCUGGACUUCGAUGGGAGCACGAAACGUCGUGGCGCAAUUGGGUGGGGAAAGUCCUUAAAAGAGGGCCACCACAGAAGC belongs 18.9 nM.
Consider GCUUCUGGACUACGAUGGGAGCACGAAACGUCGUGGCGCAAUUGGGUGGGGAAAGUCCUUAAAAGAGGGCCACCACAGAAGC, for which the Kd was 22.4 nM.
For the variant GCUUCUGGAUUGCGAUGGGAGCACGAAGCGUCGUGGCGCAAUUGGGUGGGGAAAGUCCUUAAAAGAGGGCCACCACAGAAGC, the Kd was 4.55 nM.
To GCUUCUGGACUGCGUUGGGAGCACGAAACGUCGUGGCGCAAUUGGGUGGGGAAAGUCCUUAAAAGAGGGCCACCACAGAAGC belongs 10.3 nM.
The figure for GCUUCUGGACUGCGGUGGGAGCACGAAACGUCGUGGCGCAAUUGGGUGGGGAAAGUCCUUAAAAGAGGGCCACCACAGAAGC is 4.76 nM; for GCUUCUGGACUGCGCUGGGAGCACGAAACGUCGUGGCGCAAUUGGGUGGGGAAAGUCCUUAAAAGAGGGCCACCACAGAAGC it is 66.2 nM; for GCUUCUGGACUGCGAUGCGAGCACGAAACGUCGUGGCGCAAUUGGGUGGGGAAAGUCCUUAAAAGAGGGCCACCACAGAAGC it is no less than 125 nM.
Consider GCUUCUGGACUGCGAUGAGAGCACGAAACGUCGUGGCGCAAUUGGGUGGGGAAAGUCCUUAAAAGAGGGCCACCACAGAAGC, for which the Kd is no less than 125 nM.
In the case of GCUUCUGGACUGCGAUGUGAGCACGAAACGUCGUGGCGCAAUUGGGUGGGGAAAGUCCUUAAAAGAGGGCCACCACAGAAGC, the Kd was no less than 125 nM.
For the variant GCUUCUGGACUGUGAUGGGAGCACGAAACGUCGUGGCGCAAUUGGGUGGGGAAAGUCUUUAAAAGAGGGCCACCACAGAAGC, the Kd is 0.942 nM.
The figure for GCUUCUGGAUUGCGAUGGGAGCACGAAACGUCGUGGUGCAAUUGGGUGGGGAAAGUCCUUAAAAGAGGGCCACCACAGAAGC is 14.3 nM; for GCUUCUGGACUGUGAUGGGAGCACGGAACGUCGUGGCGCAAUUGGGUGGGGAAAGUCCUUAAAAGAGGGCCACCACAGAAGC it is 2.37 nM.
GCUUCUGGACUGCGACGGGAGCACGAAACGUCGUGGCGCAAUUGGGUGGGGAAAGUCCUUAAAAGAGGGCCACCACAGAAGC: the Kd was 6.81 nM.
The figure for GCUUCUGGACUGCGAGGGGAGCACGAAACGUCGUGGCGCAAUUGGGUGGGGAAAGUCCUUAAAAGAGGGCCACCACAGAAGC is 2.69 nM; for GCUUCUGGACUGCGAAGGGAGCACGAAACGUCGUGGCGCAAUUGGGUGGGGAAAGUCCUUAAAAGAGGGCCACCACAGAAGC it is 5.38 nM.
To GCUUCUGGACCGCGAUGGGAGCACGAAGCGUCGUGGCGCAAUUGGGUGGGGAAAGUCCUUAAAAGAGGGCCACCACAGAAGC belongs 15.9 nM.
Take GCUUCUGGACCGCGAUGGGAGCACGAAACGUCGUGGCGCAAUUGGGUGGGGAAAGUCCUUAAAAGAGGGCCACCACGGAAGC: the Kd was determined as 9.02 nM.
